Source: PubChem BioAssay (The Scripps Research Institute Molecular Screening Center)
Rows were chosen to be rich in hits. Some 1.9% of all compounds tested hit in one or more screens of this group.
EBNA-1 inhibitor: blocks EBNA-1 binding to DNA; hit rate 0.34% among 300,000; inhibition, % at 14.8 µM; EBNA-1 DNA binding, fluorescence polarization; in the data active = inhibition above about 28%
NS3 helicase inh: inhibitors of Hepatitis C virus NS3 helicase. NS3 helicase DNA unwinding, Cy5 molecular beacon fluorescence. hit rate 0.56% among 290,000. inhibition, % at 10.9 µM;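 active = inhibition above the mean of all tested compounds plus 3 SD, set per campaign, cut at about 35% in these data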
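Compound dosing – single dose, 10.9 µM nominal final, DMSO 0.8% final · System – NS3 helicase fragment of HCV · Buffer or medium – MOPS pH 6.5, MgCl2, DTT, Tween20, BSA · Signal – Cy5 beacon fluorescence read at start and 1 h · Also added – annealed dual-labelled DNA beacon duplex, ATP-started · Schedule – 1 h at 25 °C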
PP1 inh: PP1-alpha (human) inhibition in PP5 counter-screen; P62136; purified PP1alpha, OMFP fluorescence; inhibition, % at 6.7 µM; hit rate 0.9% among 320,000; AID 2235;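 active = inhibition above the mean inhibition of all tested compounds plus 3 SD, computed separately for each screening campaign, cut at about 15% in these data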
Target sequence (P62136 whole entry, looked up): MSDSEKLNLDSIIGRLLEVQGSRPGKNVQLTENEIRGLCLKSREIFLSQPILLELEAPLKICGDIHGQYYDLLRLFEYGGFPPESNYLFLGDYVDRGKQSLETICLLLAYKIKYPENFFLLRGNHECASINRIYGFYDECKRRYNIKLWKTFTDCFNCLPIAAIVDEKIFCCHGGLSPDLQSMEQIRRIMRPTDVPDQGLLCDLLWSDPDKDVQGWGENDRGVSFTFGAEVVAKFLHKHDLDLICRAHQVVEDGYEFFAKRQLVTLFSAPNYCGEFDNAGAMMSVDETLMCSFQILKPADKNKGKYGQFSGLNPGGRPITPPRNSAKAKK
ZTA counter: blocks Epstein-Barr virus ZTA, an EBNA-1 counter-screen; P03206; ZTA-DNA binding, fluorescence polarization; inhibition, % at 11 µM; hit rate 0.15% among 320,000; AID 2234; in the data active = inhibition above about 33%
Target sequence (P03206 whole entry, looked up): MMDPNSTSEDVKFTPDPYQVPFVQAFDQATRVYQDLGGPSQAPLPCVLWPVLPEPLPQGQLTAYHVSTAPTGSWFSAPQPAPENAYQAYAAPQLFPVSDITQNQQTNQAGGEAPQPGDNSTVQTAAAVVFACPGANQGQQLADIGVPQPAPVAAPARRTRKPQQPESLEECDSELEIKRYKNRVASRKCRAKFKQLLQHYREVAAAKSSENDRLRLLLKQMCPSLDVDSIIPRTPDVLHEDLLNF
core dimer inh: HCV core protein dimerization inhibition; inhibition, % at 5 µM; hit rate 0.33% among 300,000; TR-FRET GST/Flag-core106 dimerization, 1536-well;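 active = inhibition above the mean of all tested compounds plus 3 SD, set per screening campaign, cut at about 45% in these data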
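System: GST-tagged and Flag-tagged HCV core protein residues 1-106 / Input: core106 proteins, GST 13.5 nM and Flag 17 nM / Buffer or medium: KF-containing HEPES buffer, pH 7.45, DTT, CHAPS, BSA / Probe or stimulus: Eu-anti-GST and XL665-anti-Flag labelled anti-tag antibodies / Schedule: 4 h, 22.5 °C incubation / Technique: TR-FRET 671 and 617 nm emission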
EBNA-1 confirm: EBNA-1 (EBV) inhibition, confirmation. shares compounds with EBNA-1 inhibitor. Recombinant EBNA-1 DBD, Cy5-DNA fluorescence polarization. inhibition, % at 14.8 µM. hit rate 35% among 830;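 active = mean inhibition across replicates above a set limit taken from the earlier primary screen, cut at about 28% in these data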
ZTA counter trip: counter-screen for EBNA-1 inhibitors: Epstein-Barr virus ZTA inhibitors, triplicate; shares compounds with EBNA-1 inhibitor; Zta-ZRE DNA binding, Cy5 fluorescence polarization; inhibition, % at 11.1 µM; 830 tested, under 10 active; AID 2328;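 active = mean inhibition over triplicates above a set limit taken from the primary EBNA-1 screen, cut at about 37% in these data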;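 note: purified full length Zta protein with Cy5 labeled ZRE DNA probe; inhibitors lower polarization by freeing the labeled DNA probe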
Each line names hits and unclear results; the compound was inactive in the other large screens (follow-up assays come after a bar, where shown).

N#Cc1nc(-c2ccc(Cl)cc2)oc1NCc1cccc2c1OCO2	EBNA-1 inhibitor 28 | EBNA-1 confirm 30 | ZTA counter trip inactive
CCOP(=O)(c1ccccc1)C(O)c1ccc(F)cc1 (stereo not given)	EBNA-1 inhibitor 103 | EBNA-1 confirm inactive | ZTA counter trip inactive
Cc1cc(/C=C2/C(=O)N(C)C(=S)N2C)c(C)n1C1CC1	none
COc1ccc(N(C(=O)c2ccco2)C(C(=O)NC2CCCC2)c2cccs2)c(OC)c1 (stereo not given)	EBNA-1 inhibitor 55 | EBNA-1 confirm inactive | ZTA counter trip inactive
Cc1cc(=O)oc2cc(OCC(=O)OCC(=O)N(C)C3CCS(=O)(=O)C3)ccc12 (stereo not given)	none
CC(=O)Nc1ccc(N=Cc2c(O)c(C(=O)Nc3ccccc3)cc3ccccc23)cc1	none
CCOC(=O)[C@@H]1[C@H]2COc3cc(OC)ccc3[C@H]2N2C(=O)N(c3cccc(Cl)c3)C(=O)[C@]12C	EBNA-1 inhibitor 32 | EBNA-1 confirm inactive | ZTA counter trip inactive
O=C(Nc1cccc(-c2cnc3ccccc3n2)c1)c1cccc(NC(=O)c2ccco2)c1	none
S=c1nc[nH]c2c1[nH]c1ccccc12	none
O=C(O)C1CCC(=O)N1C(=O)OCc1ccccc1 (stereo not given)	none
COC/C=C/C1=CC2=CC(=O)C(C)(OC(=O)c3cnc4ccccc4n3)C(=O)C2=CN1C1CC1 (stereo not given)	none (no result: NS3 helicase inh)
CN(Cc1ccccc1)c1ccc(N2C(=O)CCCC2=O)cc1[N+](=O)[O-]	none
O=C(Nc1ccccc1F)c1cc2c(s1)-c1ccccc1S(=O)(=O)C2	EBNA-1 inhibitor 53 | EBNA-1 confirm 57 | ZTA counter trip inactive
CC(=O)Nc1ccc(NC(=O)C(C)OC(=O)c2oc3ccccc3c2C)cc1 (stereo not given)	EBNA-1 inhibitor 80 (no result: NS3 helicase inh) | EBNA-1 confirm 118 | ZTA counter trip inactive
COc1ccc(CC(=O)Nc2cccc(S(=O)(=O)N3CCOCC3)c2)cc1OC	none (no result: EBNA-1 inhibitor, NS3 helicase inh, core dimer inh)
CCOc1ccc2oc(C(=O)NNC(=O)c3ccccc3O)c(C)c2c1	EBNA-1 inhibitor 73 (no result: NS3 helicase inh) | EBNA-1 confirm inactive | ZTA counter trip inactive
O=C(COC(=O)c1ccc(CNS(=O)(=O)c2ccc(F)c(Cl)c2)cc1)NCC1CCCCC1	EBNA-1 inhibitor 31 | EBNA-1 confirm inactive | ZTA counter trip inactive
COC(=O)C1=C(CS(=O)(=O)c2ccccc2)NC(=O)NC1c1ccccc1 (stereo not given)	none
CN/C=C1\C(=O)C(C)(C)Oc2ccc3ccc(=O)oc3c21	none
S=c1nc[nH]c2c1[nH]c1ccc(Cl)cc12	EBNA-1 inhibitor 43 | EBNA-1 confirm inactive | ZTA counter trip inactive
O=C(CNC(=O)c1ccco1)NCC(=O)OCc1ccc(C(=O)Oc2ccc(Cl)cc2)cc1	EBNA-1 inhibitor 89 | EBNA-1 confirm inactive | ZTA counter trip inactive
NC(=O)c1nn(-c2ccccc2)nc1NC(=O)Cn1nnc(-c2ccccc2)n1	EBNA-1 inhibitor 46 | EBNA-1 confirm inactive | ZTA counter trip inactive
Cc1ccc(S(=O)(=O)NCc2ccccc2)s1	none
N#Cc1ccc(NC(=O)COC(=O)C2Cc3ccccc3CN2C(=O)c2ccccc2)cc1 (stereo not given)	EBNA-1 inhibitor 33 | EBNA-1 confirm inactive | ZTA counter trip inactive
CCCn1c(C)cc(/C=C(\C#N)C(=O)OCC(=O)Nc2cccc(OC)c2)c1C	EBNA-1 inhibitor 67 | EBNA-1 confirm inactive | ZTA counter trip inactive
Cc1nn(Cc2ccccc2Cl)c(C)c1NC(=O)C1C2CCC(O2)C1C(=O)O (stereo not given)	none (no result: EBNA-1 inhibitor, PP1 inh, ZTA counter, core dimer inh)
O=C(N/N=C\c1ccc(CNS(=O)(=O)c2ccc(Cl)cc2)o1)C(=O)Nc1ccc(Oc2ccccc2)cc1	EBNA-1 inhibitor 29 | EBNA-1 confirm 30 | ZTA counter trip inactive
COc1ccc(OCC(O)CNC2CCCC2)cc1 (stereo not given)	none (no result: EBNA-1 inhibitor, PP1 inh, ZTA counter, core dimer inh)
COc1ccc2oc(C(=O)OCC(=O)Nc3ccc(NC(C)=O)cc3)c(C)c2c1	EBNA-1 inhibitor 120 (no result: NS3 helicase inh) | EBNA-1 confirm 167 | ZTA counter trip inactive
N#Cc1nc(-c2ccc(Cl)cc2)oc1NCc1ccco1	none
O=C1NC(=O)c2cc(Oc3ccc([N+](=O)[O-])cc3)ccc21	none
COc1ccc(N(CC(=O)N2CCOCC2)S(C)(=O)=O)cc1OC	none
COc1ccc(-c2ccc(C#N)c(SCC(=O)NCCc3ccccc3)n2)cc1OC	EBNA-1 inhibitor 28 | EBNA-1 confirm inactive | ZTA counter trip inactive
O=C(Nc1ccc(Nc2ccccc2)cc1)c1ccc(Br)cc1	none
Cc1ccc(S(=O)(=O)c2cn(CC(=O)Nc3ccccc3)c3ccc(F)cc3c2=O)cc1	none
Cc1cc(C)n(CCNC(=O)c2ccco2)n1	none
Cc1csc2ncnc(N3CCN(C(=S)Nc4ccc(C(F)(F)F)cc4)CC3)c12	EBNA-1 inhibitor 47 | EBNA-1 confirm inactive | ZTA counter trip inactive
O=C(Nc1cccc(-c2cnc3ccccc3n2)c1)c1ccccc1	EBNA-1 inhibitor 40 | EBNA-1 confirm inactive | ZTA counter trip inactive
COc1ccc2c(C)cc(Sc3nnnn3-c3ccccc3)nc2c1	none
COC(=O)c1cn(NC(=O)/C=C/c2cc(OC)ccc2OC)c(=O)c2ccccc12	EBNA-1 inhibitor 42 | EBNA-1 confirm inactive | ZTA counter trip inactive
COC/C=C/C1=CC2=CC(=O)C(C)(OC(=O)C3CCCC3)C(=O)C2=CO1 (stereo not given)	none (no result: NS3 helicase inh)
CC(C)(C)c1ccc(N2C(=O)Cc3c2nc(N)c(C#N)c3N)cc1	none
O=C(CNC(=O)c1ccccc1)N/N=C/C=C/c1ccccc1	none
CCOC(=O)c1c(C)[nH]c(C(=O)COC(=O)CNC(=O)c2ccc(Cl)cc2Cl)c1C	EBNA-1 inhibitor 96 | EBNA-1 confirm inactive | ZTA counter trip inactive
NS(=O)(=O)c1ccc(NC(=O)c2ccc(S(=O)(=O)N3CCc4ccccc43)cc2)cc1	EBNA-1 inhibitor 94, core dimer inh 58 | EBNA-1 confirm inactive | ZTA counter trip inactive
COc1ccc(OC)c(NC(=O)COC(=O)/C=C/c2ccc(Cl)cc2)c1	EBNA-1 inhibitor 42 | EBNA-1 confirm inactive | ZTA counter trip inactive
Cc1ccc(NC(=O)CSc2nnc(NC(=O)c3ccc(S(=O)(=O)N4CCOCC4)cc3)s2)cc1	EBNA-1 inhibitor 56 | EBNA-1 confirm 84 | ZTA counter trip inactive
Cc1ccc(-n2c(SCC(=O)Nc3nccs3)nc3c(c2=O)SCC3)cc1	EBNA-1 inhibitor 39 | EBNA-1 confirm 38 | ZTA counter trip inactive
O=S(=O)(c1ccsc1)N1CC=C(c2ccccc2)CC1	none
COc1cc(NC(=O)C2=COCCO2)c(OC)cc1Cl	none (no result: NS3 helicase inh)
COc1ccc(C(=O)Nc2ccc(S(=O)(=O)N3CCc4ccccc43)cc2)cc1	none
CN(Cc1ccccc1)S(=O)(=O)c1ccc(Cl)c(C(=O)NCc2ccc3c(c2)OCO3)c1	EBNA-1 inhibitor 37 | EBNA-1 confirm inactive | ZTA counter trip inactive
